M5 ag = CHRM5 agonism in calcium assay; P08912; CHO-K1 hM5 cells, Fluo-8 calcium fluorescence; 0% DMSO wells, 100% maximal acetylcholine response; activation, % at 3 µM; actives 0.19% (n = 360,000); AID 624037;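 active = activation above the run's mean over test compounds plus 3 SD, cut at about 23% in these data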;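 also: signal is peak over basal fluorescence ratio across the kinetic read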
M4 PAM = CHRM4 positive allosteric modulation. P08173. CHO-K1 hM4/Gqi5, Fluo-8 calcium fluorescence, ACh EC20; 0% = ACh EC20, 100% = maximal ACh. activation, % at 3 µM. actives 0.4% (n = 360,000);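 active = activation above its plate's cutoff, the mean activation of sample wells plus 3 SD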
Target sequence (P08173 whole entry, looked up): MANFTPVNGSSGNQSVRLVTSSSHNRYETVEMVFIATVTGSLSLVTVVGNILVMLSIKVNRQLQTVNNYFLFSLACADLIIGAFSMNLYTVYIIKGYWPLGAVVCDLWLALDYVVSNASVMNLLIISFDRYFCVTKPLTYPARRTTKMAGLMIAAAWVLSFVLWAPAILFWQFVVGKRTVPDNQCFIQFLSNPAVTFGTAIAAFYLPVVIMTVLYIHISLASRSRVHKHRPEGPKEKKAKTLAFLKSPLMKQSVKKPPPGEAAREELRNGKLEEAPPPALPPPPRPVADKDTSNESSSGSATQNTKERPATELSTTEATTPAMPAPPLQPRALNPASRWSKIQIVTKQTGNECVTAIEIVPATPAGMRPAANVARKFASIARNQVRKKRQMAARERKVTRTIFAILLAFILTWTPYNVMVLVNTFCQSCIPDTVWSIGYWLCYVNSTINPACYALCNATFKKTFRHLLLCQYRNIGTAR
M5 antag = antagonists of human muscarinic M5 receptor (CHRM5); AID 624040; actives 0.59% (n = 360,000); P08912; inhibition, % at 3 µM; CHO-hM5 cells, Fluo-8 calcium fluorescence, ACh EC80;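 active = inhibition above a per-plate cutoff, the mean of that plate's test compounds plus 3 SD, cut at about 27% in these data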;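 also: 0% = acetylcholine EC80 with DMSO and 100% = DMSO without agonist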
CHRM4 antagonist = CHRM4 antagonism in calcium assay. actives 0.73% (n = 360,000). CHO-hM4 cells, ACh EC80, Fluo-8 calcium fluorescence. inhibition, % at 3 µM. P08173;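 active = inhibition above its plate's cutoff, the mean inhibition of sample wells plus 3 SD, cut at about 27% in these data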;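 also: 0% = acetylcholine EC80 with DMSO and 100% = DMSO without agonist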
CHRM4 agonist = agonists of human muscarinic M4 receptor (CHRM4) | actives 0.14% (n = 360,000) | AID 624127 | P08173 | CHO-K1 hM4/Gqi5, Fluo-8 calcium fluorescence; vehicle 0%, full acetylcholine response 100% | activation, % at 3 µM;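 active = activation above the run mean over all test wells plus 3 SD, cut at about 32% in these data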;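 also: peak over basal fluorescence ratio per well then scaled between controls; 0% = DMSO wells and 100% = acetylcholine at EC100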
M5 PAM = CHRM5 positive allosteric modulation | CHO-K1 hM5, Fluo-8 calcium, ACh EC20 PAM; 0% = ACh EC20, 100% = ACh EC100 | activation, % at 3 µM | AID 624038 | actives 0.3% (n = 360,000) | P08912;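 active = activation above the run cutoff, the mean activation of all test compounds plus 3 SD, cut at about 18% in these data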
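Probe or stimulus: acetylcholine, EC20 level; Assay system: human M5 receptor in CHO-K1 cells; Schedule: compound preincubation 140 s before EC20 acetylcholine addition; Technique: intracellular calcium via Fluo-8 fluorescence; Dosing: single-point, 3 µM nominal; Read-out basis: percent activation from peak-over-basal fluorescence ratio, scaled EC20-to-EC100 acetylcholine; Repeats: one well per compound, no replicates.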
An asterisk follows results filed as active. This is a sample that favours compounds with a hit; in the whole collection about 1.8% have one here.

SMILES	M5 ag	M4 PAM	M5 antag	CHRM4 antagonist	CHRM4 agonist	M5 PAM
Cc1ccc(CS(=O)(=O)CCC(=O)NCCC(C)C)cc1	-4	34*	4	-4	1	3
COc1ccc(-c2[nH]ncc2Oc2ccccc2OC)c(O)c1	1	19*	-2	-19	2	-3
CC(=O)N1CC2([N+](=O)[O-])CN(C(C)=O)CC([N+](=O)[O-])(C1)C2(C)C	2	20*	-9	-2	0	10
CCOC(=O)c1[nH]ncc1CN1CCCC(C(=O)c2cccc(OC(C)C)c2)C1 (centres undefined)	-4	-4	5	9	0	1
FC(F)Oc1ccc(NC(=S)NC2CCCCCCC2)cc1	1	-8	34*	6	16	-12
CC1(C(=O)NC(=S)NNC(=O)c2ccncc2)CCCCC1	9	-4	1	-14	44*	-12
COc1cccc(NC(=O)CN2C(=O)C(c3ccc(C)cc3)=NC23CCCCCC3)c1	0	0	7	5	-1	-6
CN(C)C(C)(C)C#CCCCCC#CC(C)(C)N(C)C	-1	3	7	12	1	0
C=CCCC1(C)C(=O)N(c2ccccc2)c2ccccc21 (centres undefined)	-2	-4	21	-4	-1	25*
O=C(Nc1ccccc1)Nc1cc(OCC(F)(F)F)cc(OCC(F)(F)F)c1	1	-16	47*	10	12	-18
FC(F)(F)c1cccc(N2CCN(C(=S)NCC3CCCO3)CC2)c1 (centres undefined)	-1	-8	27*	-2	10	-16
CC(=O)NS(=O)(=O)c1ccc(NC(=O)C2c3ccccc3Oc3ccccc32)cc1	-9	17	-10	-11	1	22*
COc1ccc(-c2nc3ccccn3c2NCc2ccc3c(c2)OCO3)cc1	-6	-11	10	6	8	-35
Cn1c(=O)oc2cc(S(=O)(=O)N3CCN(c4ccccc4F)CC3)ccc21	-3	7	8	-17	1	-6
O=C(COC(=O)CCC(=O)c1cccs1)Nc1cccc(S(=O)(=O)N2CCOCC2)c1	-2	-1	-5	-6	4	-2
CCN(CC)CCNC(=O)C(=O)NCC1OCCN1S(=O)(=O)c1cccs1 (centres undefined)	-1	5	-15	4	1	14
CCOc1cc(/C=C2\CCC/C(=C\c3cc(Cl)c(O)c(OCC)c3)C2=O)cc(Cl)c1O	-4	-23	22	47*	3	-11
O=C(N/C(=C/c1ccc(Br)cc1)C(=O)N1CCCCC1)c1ccccc1F	-3	0	0	3	4	-1
O=C(COC(=O)/C=C/c1ccc(Cl)cc1)Nc1ccc2c(c1)OCCO2	0	34*	-4	-14	3	16
CC(OC(=O)Cc1c[nH]c2ccccc12)C(=O)Nc1ccccc1F (centres undefined)	3	-1	-2	-4	1	0
CC(=O)Oc1ccc(C(=O)Nc2cccc(C(=O)c3ccc(C)c(C)c3)c2)cc1	0	-7	16	7	7	-7
COC(=O)c1cccc(Oc2cccc(Cl)n2)c1	-3	8	-4	4	0	11
CS(=O)(=O)c1ccc(C(=O)OCC(=O)N2CCN(CCC3CCCCC3)CC2)cc1[N+](=O)[O-]	-3	-14	11	29*	6	-6
COc1ccc(C2CC(c3ccccc3)=NN2c2ccc(S(N)(=O)=O)cc2)cc1 (centres undefined)	1	1	11	-10	5	7
Cc1ccc(S(=O)(=O)N(C)CC(=O)Nc2cc(C)ccn2)cc1	-1	15	1	0	2	3
Cc1ccc(NC(=O)c2ccc3c(c2)[nH]c(=O)n3C(C)C)cc1	-1	-9	28*	1	5	-16
